Assays:
[1] = system: Homo sapiens; test: AUC (0 to infinity) in Papua new Guinean pregnant women assessed as monodesethychloroquine at 600 mg/day, po administered as three divided doses by HPLC method; format: ADME, organism-based, Plasma; design: dose 600 mg/day, time infinity, route oral; settings: in vivo
How it was run: (§1)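 Simulated values, not observed data. Final population PK model parameters were applied in NONMEM to hypothetical pregnant and nonpregnant women (n=1,000 each) generated with mvtnorm, with covariates such as weight drawn from the original subjects. Cmax, Tmax and AUC0-∞ of CQ and DECQ were derived for a range of plausible CQ regimens.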

[2] = system: Homo sapiens; test: Central compartment volume of distribution in Papua new Guinean women in second or third trimester of pregnancy using pharmacokinetic base model at 450 mg/day, po administered as three divided doses in presence of sulfadoxine-pyrimethamine by HPLC method; format: ADME, organism-based; settings: in vivo
How it was run: (§2)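 Papua New Guinean women in the second or third trimester of pregnancy (n=30) and age-matched nonpregnant women (n=30) took CQ 450 mg (8.5 mg/kg/day) as whole tablets with water once daily for 3 days, plus single-dose sulfadoxine-pyrimethamine, without fasting. Plasma was sampled from baseline to 72 h and on days 7–42. CQ and DECQ were measured by HPLC (UV 340 nm) and analysed by population PK modelling, with weight-allometric scaling expressed relative to F.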

[3] = system: Homo sapiens; test: Peripheral compartment volume of distribution in Papua new Guinean women in second or third trimester of pregnancy using pharmacokinetic base model assessed as monodesethychloroquine at 450 mg/day, po administered as three divided doses in presence of sulfadoxine-pyrimethamine by HPLC method; format: ADME, organism-based; settings: in vivo; how it was run: as §2
[4] = system: Homo sapiens; test: AUC (0 to infinity) in Papua new Guinean pregnant women assessed as monodesethychloroquine at 750 mg/day, po administered as three divided doses by HPLC method; format: ADME, organism-based, Plasma; design: dose 750 mg/day, time infinity, route oral; settings: in vivo; how it was run: as §1
[5] = system: Homo sapiens; test: AUC (0 to infinity) in women assessed as monodesethychloroquine at 450 mg/day, po administered as three divided doses by HPLC method; format: ADME, organism-based, Plasma; design: dose 450 mg/day, route oral, time infinity; settings: in vivo; how it was run: as §2
[6] = Apparent oral clearance in Papua new Guinean women in second or third trimester of pregnancy using pharmacokinetic base model at 450 mg/day, po administered as three divided doses in presence of sulfadoxine-pyrimethamine by HPLC method; format: ADME, organism-based; settings: female, human, in vivo; how it was run: as §2
[7] = Cmax in Papua new Guinean pregnant women at 750 mg/day, po administered as three divided doses by HPLC method; format: ADME, organism-based; design: dose 750 mg/day, route oral; settings: female, human, in vivo; how it was run: as §1
[8] = system: Homo sapiens; test: Central compartment volume of distribution in Papua new Guinean women in second or third trimester of pregnancy using pharmacokinetic final covariate model assessed as monodesethychloroquine at 450 mg/day, po administered as three divided doses in presence of sulfadoxine-pyrimethamine by HPLC method; format: ADME, organism-based; settings: in vivo; how it was run: as §2
[9] = system: Homo sapiens; test: Cmax in women assessed as monodesethychloroquine at 450 mg/day, po administered as three divided doses by HPLC method; format: ADME, organism-based; design: dose 450 mg/day, route oral; settings: in vivo; how it was run: as §1
[10] = AUC (0 to infinity) in Papua new Guinean pregnant women at 750 mg/day, po administered as three divided doses by HPLC method; format: ADME, organism-based; design: dose 750 mg/day, route oral, time infinity; settings: female, human, plasma; how it was run: as §1
[11] = Apparent oral clearance in Papua new Guinean women in second or third trimester of pregnancy using pharmacokinetic final covariate model at 450 mg/day, po administered as three divided doses in presence of sulfadoxine-pyrimethamine by HPLC method; format: ADME, organism-based; settings: female, human, in vivo; how it was run: as §2
[12] = system: Homo sapiens; test: Cmax in Papua new Guinean pregnant women assessed as monodesethychloroquine at 600 mg/day, po administered as three divided doses by HPLC method; format: ADME, organism-based; design: dose 600 mg/day, route oral; settings: in vivo; how it was run: as §1
[13] = system: Homo sapiens; test: Central compartment volume of distribution in Papua new Guinean women in second or third trimester of pregnancy using pharmacokinetic base model assessed as monodesethychloroquine at 450 mg/day, po administered as three divided doses in presence of sulfadoxine-pyrimethamine by HPLC method; format: ADME, organism-based; settings: in vivo; how it was run: as §2
[14] = AUC (0 to infinity) in Papua new Guinean pregnant women at 600 mg/day, po administered as three divided doses by HPLC method; format: ADME, organism-based; design: dose 600 mg/day, time infinity, route oral; settings: female, human, plasma; how it was run: as §1
[15] = system: Homo sapiens; test: Peripheral compartment volume of distribution in Papua new Guinean women in second or third trimester of pregnancy using pharmacokinetic base model at 450 mg/day, po administered as three divided doses in presence of sulfadoxine-pyrimethamine by HPLC method; format: ADME, organism-based; settings: in vivo; how it was run: as §2
[16] = Cmax in Papua new Guinean pregnant women at 600 mg/day, po administered as three divided doses by HPLC method; format: ADME, organism-based; design: dose 600 mg/day, route oral; settings: female, human, in vivo; how it was run: as §1
[17] = AUC (0 to infinity) in women at 450 mg/day, po administered as three divided doses by HPLC method; format: ADME, organism-based; design: dose 450 mg/day, time infinity, route oral; settings: female, human, plasma; how it was run: as §2
[18] = Cmax in Papua new Guinean pregnant women at 450 mg/day, po administered as three divided doses by HPLC method; format: ADME, organism-based; design: dose 450 mg/day, route oral; settings: female, human, in vivo; how it was run: as §1
[19] = system: Homo sapiens; test: Peripheral compartment volume of distribution in Papua new Guinean women in second or third trimester of pregnancy using pharmacokinetic final covariate model at 450 mg/day, po administered as three divided doses in presence of sulfadoxine-pyrimethamine by HPLC method; format: ADME, organism-based; settings: in vivo; how it was run: as §2
[20] = system: Homo sapiens; test: Peripheral compartment volume of distribution in Papua new Guinean women in second or third trimester of pregnancy using pharmacokinetic final covariate model assessed as monodesethychloroquine at 450 mg/day, po administered as three divided doses in presence of sulfadoxine-pyrimethamine by HPLC method; format: ADME, organism-based; settings: in vivo; how it was run: as §2
[21] = Cmax in women at 450 mg/day, po administered as three divided doses by HPLC method; format: ADME, organism-based; design: dose 450 mg/day, route oral; settings: female, human, in vivo; how it was run: as §1
[22] = system: Homo sapiens; test: Cmax in Papua new Guinean pregnant women assessed as monodesethychloroquine at 450 mg/day, po administered as three divided doses by HPLC method; format: ADME, organism-based; design: dose 450 mg/day, route oral; settings: in vivo; how it was run: as §1
[23] = system: Homo sapiens; test: Central compartment volume of distribution in Papua new Guinean women in second or third trimester of pregnancy using pharmacokinetic final covariate model at 450 mg/day, po administered as three divided doses in presence of sulfadoxine-pyrimethamine by HPLC method; format: ADME, organism-based; settings: in vivo; how it was run: as §2
[24] = system: Homo sapiens; test: Cmax in Papua new Guinean pregnant women assessed as monodesethychloroquine at 750 mg/day, po administered as three divided doses by HPLC method; format: ADME, organism-based; design: dose 750 mg/day, route oral; settings: in vivo; how it was run: as §1
[25] = AUC (0 to infinity) in Papua new Guinean pregnant women at 450 mg/day, po administered as three divided doses by HPLC method; format: ADME, organism-based; design: dose 450 mg/day, time infinity, route oral; settings: female, human, plasma; how it was run: as §2
[26] = system: Homo sapiens; test: AUC (0 to infinity) in Papua new Guinean pregnant women assessed as monodesethychloroquine at 450 mg/day, po administered as three divided doses by HPLC method; format: ADME, organism-based, Plasma; design: dose 450 mg/day, route oral, time infinity; settings: in vivo; how it was run: as §2

Question: Which AUC [1] does the source give for `CCN(CC)CCCC(C)Nc1ccnc2cc(Cl)ccc12` (stereo unspecified) [CHLOROQUINE] here?
Answer: 31835 ng·h/mL

Question: And the Vc/F [2]?
Answer: 4160 L

Question: And the Vp/F [3]?
Answer: 812 L

Question: And the AUC [4]?
Answer: 39793 ng·h/mL

Question: And the AUC [5]?
Answer: 41255 ng·h/mL

Question: And the CL/F [6]?
Answer: 568 mL/min

Question: And the Cmax [7]?
Answer: 494 ng/mL

Question: And the Vc/F [8]?
Answer: 40 L

Question: And the Cmax [9]?
Answer: 186 ng/mL

Question: What about the AUC(0-inf) [10] of the same molecule?
Answer: 59400 ng·h/mL

Question: And the CL/F [11]?
Answer: 488 mL/min

Question: What about the Cmax [12] of the same molecule?
Answer: 185 ng/mL

Question: What about the Vc/F [13] of the same molecule?
Answer: 39.9 L

Question: And the AUC(0-inf) [14]?
Answer: 47500 ng·h/mL

Question: And the Vp/F [15]?
Answer: 5200 L

Question: And the Cmax [16]?
Answer: 395 ng/mL

Question: And the AUC(0-inf) [17]?
Answer: 50000 ng·h/mL

Question: What about the Cmax [18] of the same molecule?
Answer: 296 ng/mL

Question: What about the Vp/F [19] of the same molecule?
Answer: 5190 L

Question: What about the Vp/F [20] of the same molecule?
Answer: 840 L

Question: What about the Cmax [21] of the same molecule?
Answer: 376 ng/mL

Question: What about the Cmax [22] of the same molecule?
Answer: 139 ng/mL

Question: And the Vc/F [23]?
Answer: 4220 L

Question: And the Cmax [24]?
Answer: 232 ng/mL

Question: What about the AUC(0-inf) [25] of the same molecule?
Answer: 35700 ng·h/mL

Question: What about the AUC [26] of the same molecule?
Answer: 23876 ng·h/mL
